# Activity calls are given as the source filed them.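 Rule for the calls: active = maximum inhibition above 30% at any tested concentration, with a dose response curve fitted; inactive = no inhibition at any dose or no dose response curve.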
# Assay: thallium flux inhibition in parental HEK293 cells, SAR follow-up, counter-screen for KCNK9 inhibitor project, cell-based, FluxOR thallium flux, concentration-response, set 2 (AID 540324)
# Conditions: FluxOR fluorescence ratio; series mostly up to 30 µM; flux ratio, lower = inhibition: at the top concentration
# Outline: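 Also added: K+/Tl+ sulfate stimulus, 5x stock; system: parental HEK293 cells; times: dye loading 90 min at room temperature in dark, compound exposure 20 min; replicates: at least duplicate; doses: 10 concentrations; technique: FluxOR thallium-flux fluorescence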
SMILES,"flux ratio, lower = inhibition",outcome
CCOc1cccc(NC(=O)c2cccc(NC(=O)C3CCCC3)c2)c1,0.139 (inactive),–
CCOc1ccccc1NC(=O)c1cccc(NC(=O)c2ccccc2C)c1,0.124 (inactive),–
COc1ccc(-c2n[nH]c(=S)n2C(C)C2CC3CCC2C3)cc1 (stereo unspecified),0.18 (inactive),–
CCOc1ccccc1C(=O)Nc1cccc(NC(=O)c2ccccc2OC)c1,0.189 (inactive),–
COc1cccc(C(=O)Nc2cccc(NC(=O)c3cccc(C)c3)c2)c1,0.163 (inactive),–
CCOc1ccccc1NC(=O)c1cccc(NC(=O)c2ccccc2C(F)(F)F)c1,0.17 (inactive),–
CCOc1ccccc1NC(=O)c1cccc(NC(=O)c2cccc(Cl)c2)c1,0.159 (inactive),–
Cc1cccc(C(=O)Nc2ccccc2NC(=O)c2ccccc2)c1,0.191 (inactive),–
O=C(Nc1cccc(NC(=O)c2ccc(C(F)(F)F)cc2)c1)c1ccccc1,–,inactive
COc1ccccc1C(=O)Nc1cccc(NC(=O)c2cccc(C)c2)c1,0.169 (inactive),–
Cc1cccc(C(=O)Nc2cccc(NC(=O)c3cccc(Cl)c3)c2)c1,0.154 (inactive),–
CCOc1ccccc1NC(=O)c1cccc(NC(=O)c2cccc(C(F)(F)F)c2)c1,0.161 (inactive),–
Cc1cccc(C(=O)Nc2cccc(NC(=O)c3ccc(N(C)C)cc3)c2)c1,0.208 (inactive),–
Cc1cccc(C(=O)Nc2cccc(NC(=O)c3cccc(C(F)(F)F)c3)c2)c1,0.185 (inactive),–
CCOc1ccccc1NC(=O)c1cccc(NC(=O)CC2CCCC2)c1,0.132 (inactive),–
Cc1cccc(C(=O)Nc2cccc(NC(=O)c3ccncc3)c2)c1,0.182 (inactive),–
COc1ccccc1NC(=O)c1cccc(NC(=O)c2ccccc2C(F)(F)F)c1,0.175 (inactive),–
O=C(Nc1cccc(NC(=O)c2cccc(Cl)c2)c1)c1ccccc1,0.193 (inactive),–

SMILES,"flux ratio, lower = inhibition",outcome
COc1ccccc1C(=O)Nc1cccc(NC(=O)c2ccccc2C(C)C)c1,0.159 (inactive),–
CN(C)c1ccc(C(=O)Nc2cccc(NC(=O)c3ccccc3)c2)cc1,0.199 (inactive),–
CCOc1ccccc1C(=O)Nc1cccc(NC(=O)c2ccccc2C(F)(F)F)c1,0.166 (inactive),–
S=c1[nH]nc(-c2ccco2)n1CC1CCCCC1,0.161 (inactive),–
O=C(Nc1cccc(NC(=O)c2ccco2)c1)c1ccccc1,0.189 (inactive),–
O=C(Nc1ccccc1Cl)c1cccc(NC(=O)C2CCCC2)c1,0.14 (inactive),–
Cc1cccc(C(=O)Nc2cccc(NC(=O)c3ccccc3C(F)(F)F)c2)c1,0.183 (inactive),–
Cc1cccc(C(=O)Nc2cccc(NC(=O)c3ccccc3C(C)C)c2)c1,0.155 (inactive),–
O=C(Nc1cccc(NC(=O)c2cccnc2)c1)c1ccccc1,0.207 (inactive),–
O=C(Nc1cccc(NC(=O)c2ccccn2)c1)c1ccccc1,0.182 (inactive),–
O=C(Nc1cccc(NC(=O)c2ccncc2)c1)c1ccccc1,0.192 (inactive),–
Cc1cccc(C(=O)Nc2cccc(NC(=O)c3cccs3)c2)c1,0.158 (inactive),–
O=C(Nc1cccc(NC(=O)c2ccoc2)c1)c1ccccc1,0.161 (inactive),–
O=C(Nc1cccc(NC(=O)c2ccc(F)cc2)c1)c1ccccc1,0.204 (inactive),–
Cc1cccc(C(=O)Nc2cccc(NC(=O)c3ccc(Cl)cc3)c2)c1,0.212 (inactive),–
CCOc1ccccc1NC(=O)c1cccc(NC(=O)c2ccccc2)c1,0.157 (inactive),–
O=C(Nc1cccc(NC(=O)c2ccc(Cl)cc2)c1)c1ccccc1,0.215 (inactive),–
COc1ccc(C(=O)Nc2cccc(NC(=O)c3cccc(C)c3)c2)cc1,0.18 (inactive),–
